# Tests used:
# [1] = system: Zika-induced caspase 3/7 activity in Vero cells; test: Caspase activity assay; type: cell-based, Zika virus; conditions: tested at 25 μM; relative to virus alone or virus with DMSO
# Procedure, shortened: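 ZIKV MR766 was pre-incubated with the DMSO-dissolved test compound or controls for 1 h at 37 °C, then added to Vero cells seeded at 1 × 10^4 cells/well the previous day (medium removed). Cells were incubated 3 days, viability read first (CellTiter-Fluor), then caspase 3/7 luminescence (Caspase-Glo 3/7). Run in triplicate.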
# Vero cells = test: Compound cytotoxicity; type: cell-based; conditions: 25 μM, no virus, 3 days, triplicate, values <1 = cytotoxic
# Procedure, shortened: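 Vero cells seeded at 1 × 10^4 cells/well were exposed the next day, with no virus, to the DMSO-dissolved test compound. Handling matched the infected viability assay, including the 1 h 37 °C compound pre-incubation step. Viability was read by CellTiter-Fluor after 3 days.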
# [2] = system: Zika strain MR766 (ZIKV-induced cell killing of Vero cells); test: Cell viability assay in the presence of virus; type: cell-based, Zika virus; conditions: tested at 25 μM; values over 1 signify inhibition of ZIKV-induced cell killing
# Procedure, shortened: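 Vero cells (DMEM, 10% heat-inactivated FBS, 37 °C, 5% CO2) were seeded at 1 × 10^4 cells/well. The next day they were infected with ZIKV that had been pretreated 1 h at 37 °C with the DMSO-dissolved test compound or controls. After 3 days, viability was read by CellTiter-Fluor fluorescence and normalized to infected cells. Run in triplicate.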
# [3] = system: Zika strain MR766 (infectivity in Vero cells); test: TCID50 end point dilution infectivity assay; type: cell-based, Zika virus; conditions: tested at 25 μM; activity cutoff <0.6
# Procedure, shortened: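 End-point dilution: Vero cells were seeded at 2 × 10^4 cells/well. The next day, medium was replaced with serial dilutions of ZIKV, untreated or pretreated 1 h at 37 °C with the test compound or controls. After 6 days at 37 °C, cells were fixed in 3.7% formaldehyde and stained with crystal violet. Wells were scored for CPE, and TCID50 was calculated by the Reed and Muench method.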
Compound,caspase activity [1],compound cytotoxicity (Vero cells),cell viability (normalized to ZIKV-infected cells) [2],TCID50 infectivity [3]
C[C@H](NC(=O)C(=O)Nc1ccccc1C(C)(C)C)C(=O)N[C@@H](CC(=O)O)C(=O)COc1c(F)c(F)cc(F)c1F [emricasan],suppressed caspase activity,,,
C#C[C@@]1(O)[C@H](O)[C@@H](CO)O[C@H]1n1ccc2c(N)ncnc21 [NITD008],suppressed caspase activity,some cytotoxicity,> 1.0,< 0.6

# — paper PMC7598728 (Biochemistry, 2020)
